Data from PMC3861893 (Journal of medicinal chemistry, 2012).

Tests used:
[1] = tested on: antigen-specific CD8+ T cells; assay: In vivo cellular immune response assay; set-up: species or system C57BL/6 (B6) mice; settings: for response rate of tetramer positive CD8+ T cells (day 7 = 100%): average, n = 3
Method in brief: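 Mice aged 6-8 weeks immunized i.v. with 200 μL of 100 μg Trp1455/9M peptide, 50 μg anti-CD40 mAb (FGK-45.5) and 50 μg TLR2 agonist (test compound, Pam2CSK4 or Pam3CSK4). Submandibular blood taken on days 7, 21 and 34, red cells lysed with ammonium chloride. Stained 40 min on ice with anti-CD8a, PE Trp1455/9M/H-2Db tetramer and anti-MHC II. Tetramer+ CD8+ cells gated by flow cytometry; n=3.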

TLR2 = TLR2 (Homo sapiens, UniProt O60603); assay: In cyto europium TRF competition binding assay; settings: Ki (summary statement), cell line not specified, summary in discussion
TLR2, sequence (O60603 21-784): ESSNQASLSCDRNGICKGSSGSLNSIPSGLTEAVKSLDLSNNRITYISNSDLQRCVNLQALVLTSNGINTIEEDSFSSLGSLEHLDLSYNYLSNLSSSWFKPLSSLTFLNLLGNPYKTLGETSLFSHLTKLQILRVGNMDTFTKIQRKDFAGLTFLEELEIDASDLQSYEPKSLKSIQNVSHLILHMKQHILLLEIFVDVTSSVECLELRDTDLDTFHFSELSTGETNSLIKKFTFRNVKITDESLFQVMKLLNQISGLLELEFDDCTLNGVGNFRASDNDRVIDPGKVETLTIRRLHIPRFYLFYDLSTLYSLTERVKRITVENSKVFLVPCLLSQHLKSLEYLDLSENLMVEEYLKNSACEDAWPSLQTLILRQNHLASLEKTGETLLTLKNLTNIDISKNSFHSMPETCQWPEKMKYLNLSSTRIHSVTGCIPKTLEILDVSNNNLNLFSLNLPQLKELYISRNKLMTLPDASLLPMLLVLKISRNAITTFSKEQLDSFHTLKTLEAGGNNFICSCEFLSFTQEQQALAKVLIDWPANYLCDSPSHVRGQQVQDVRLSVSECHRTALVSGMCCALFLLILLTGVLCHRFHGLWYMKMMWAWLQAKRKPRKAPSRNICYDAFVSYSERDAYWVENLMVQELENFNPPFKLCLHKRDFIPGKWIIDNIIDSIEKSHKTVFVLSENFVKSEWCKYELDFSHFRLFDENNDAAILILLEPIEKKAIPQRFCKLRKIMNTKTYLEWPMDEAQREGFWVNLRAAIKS

SMILES: CCCCCCCCCCCCCCCC(=O)OC[C@H](CSC[C@H](NC(=O)COCC(=O)NCCCOCCOCCOCCCNC(C)=O)C(=O)NCC(=O)N[C@H](CO)C(=O)NCCCOCCOCCOCCCNC(=O)COCC(N)=O)OC(=O)CCCCCCCCCCCCCCC [Compound 10]
- response rate of tetramer positive CD8+ T cells (day 7 = 100%) ([1]; day 21 post-immunization): 25.7%
- response rate of tetramer positive CD8+ T cells (day 7 = 100%) ([1]; day 34 post-immunization): 12.7%
- signs or symptoms of stress or toxicity in mice ([1]; over the course of the experiment (34 days), 50 μg i.v.): No signs or symptoms of stress or toxicity were observed

SMILES: CCCCCCCCCCCCCCCC(=O)OC[C@H](CSC[C@H](NC(=O)COCC(=O)NCCCOCCOCCOCCCNC(=O)CCSC1CC(=O)N(CCNC(=O)CCCCCN2C(=CC=C3CCCC(C=CC4=[N+](CCCCS(=O)(=O)O)c5ccc(S(=O)(=O)[O-])cc5C4(C)C)=C3Oc3ccc(S(=O)(=O)O)cc3)C(C)(C)c3cc(S(=O)(=O)O)ccc32)C1=O)C(=O)NCC(=O)N[C@H](CO)C(=O)NCCCOCCOCCOCCCNC(=O)COCC(N)=O)OC(=O)CCCCCCCCCCCCCCC (stereo partly shown) [Compound 13, IRDye800CW-Mpr-PEGO-Dhc(Pam2)-Gly-DSer-PEGO-NH2]
- Ki (TLR2): < 100 nM
